Data on five compounds can be found in ChEMBL document CHEMBL1268915, “Optimization of a series of dipeptides with a P3 threonine residue as non-covalent inhibitors of the chymotrypsin-like activity of the human 20S proteasome” (Bioorg Med Chem Lett, 2010).

The source made the active and inactive calls. The rule behind the calls is not given here. Residues, ends and D or L forms follow the SMILES beside them. *: point of attachment. NHBn = c1ccc(CN*)cc1; Bn = c1ccc(C*)cc1 Some results are limits rather than exact numbers.

Series [1] can be described thus: (§1) Inhibition of TNF-alpha-induced NF-kappaB activation in human HEK293 cells after 3 hrs by luciferase reporter gene assay. The following applies: HEK293, 3 h. The format is cell-based. The procedure, abridged: (§2)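 NF-κB-luciferase reporter in HEK293 cells (10,000 per well). Cells were pre-incubated with compound for 1 h, then stimulated with 10 ng/ml TNF-α for 3 h with compound still present. IC50 and percentage inhibition were reported as means of at least three independent experiments.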

Another series concerns HEK293. The description is as §1. The following applies: dose or concentration not given here. It is filed as cell-based. Set-up: concentration or dose not given beside the values. The procedure, abridged: as §2
A short description of series [2]: Cytotoxicity against human Calu6 cells assessed as cellular ATP level after 72 hrs by luminescence-based ATPlite assay. It is filed as cell-based, Calu-6. The following applies: read-out: LC50. The method in brief: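 Calu6 cells, 2000 per well, incubated with compound for 72 h. Viability read as cellular ATP by luminescence (ATPlite). Values are means of at least three independent experiments.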

The nature of series [3]: Inhibition of chymotrypsin-like activity of human 20s proteasome beta-1 subunit in human erythrocyte assessed as hydrolysis of Ac-WLA-AMC fluorogenic substrate.
The nature of series [4]: Inhibition of chymotrypsin-like activity of human 20s proteasome beta2 subunit in human erythrocyte assessed as hydrolysis of Ac-WLA-AMC fluorogenic substrate.
Series [5] concerns the target Cathepsin B (Homo sapiens) (UniProt P07858). As to the kind of experiment: Inhibition of human cathepsin B at 100uM.
The target of series [6] is Procathepsin L (Homo sapiens) (UniProt P07711). Put plainly: Inhibition of human cathepsin L at 100uM.
Series [7] concerns the target T1, Coagulation factor XII (Homo sapiens) (UniProt P00748).
T1 sequence (whole entry): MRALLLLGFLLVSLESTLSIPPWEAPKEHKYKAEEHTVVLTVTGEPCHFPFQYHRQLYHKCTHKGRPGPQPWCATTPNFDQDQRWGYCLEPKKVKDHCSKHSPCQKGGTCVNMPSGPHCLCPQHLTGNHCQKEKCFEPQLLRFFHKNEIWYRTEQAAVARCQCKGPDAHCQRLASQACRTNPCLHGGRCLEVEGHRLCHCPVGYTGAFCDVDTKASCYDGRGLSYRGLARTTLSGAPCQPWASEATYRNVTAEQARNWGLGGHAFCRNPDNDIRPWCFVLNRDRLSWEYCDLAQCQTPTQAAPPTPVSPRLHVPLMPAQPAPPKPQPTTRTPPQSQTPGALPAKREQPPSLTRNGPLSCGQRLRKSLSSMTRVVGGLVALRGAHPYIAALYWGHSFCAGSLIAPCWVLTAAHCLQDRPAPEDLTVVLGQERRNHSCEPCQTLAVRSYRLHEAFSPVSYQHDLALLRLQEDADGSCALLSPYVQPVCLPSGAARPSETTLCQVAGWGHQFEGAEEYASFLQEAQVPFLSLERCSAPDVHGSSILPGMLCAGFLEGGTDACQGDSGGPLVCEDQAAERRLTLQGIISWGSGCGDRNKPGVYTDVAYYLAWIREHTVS
Put plainly: Inhibition of human coagulation factor beta 12a at 100 uM.

The species entered for series [8] is Homo sapiens. Put plainly: Inhibition of human chymotrypsin at 100 uM.
The species entered for series [9] is Homo sapiens. As to the kind of experiment: Inhibition of human elastase at 100 uM.
The target of series [10] is Plasminogen (Homo sapiens) (UniProt P00747). As to the kind of experiment: Inhibition of human plasmin at 100 uM.
Series [11] addresses Prothrombin (Homo sapiens) (UniProt P00734). As to the kind of experiment: Inhibition of human thrombin at 100 uM.
In series [12] the target is Tissue-type plasminogen activator (Homo sapiens) (UniProt P00750). Put plainly: Inhibition of tissue plasminogen activator at 100 uM.
The next series concerns the target Trypsin (Homo sapiens) (UniProt P07477+P07478+P35030). Put plainly: Inhibition of human trypsin at 100 uM. The format is protein assay.
The target of series [13] is T2, Calpain-1 catalytic subunit (Homo sapiens) (UniProt P07384).
T2 sequence (whole entry): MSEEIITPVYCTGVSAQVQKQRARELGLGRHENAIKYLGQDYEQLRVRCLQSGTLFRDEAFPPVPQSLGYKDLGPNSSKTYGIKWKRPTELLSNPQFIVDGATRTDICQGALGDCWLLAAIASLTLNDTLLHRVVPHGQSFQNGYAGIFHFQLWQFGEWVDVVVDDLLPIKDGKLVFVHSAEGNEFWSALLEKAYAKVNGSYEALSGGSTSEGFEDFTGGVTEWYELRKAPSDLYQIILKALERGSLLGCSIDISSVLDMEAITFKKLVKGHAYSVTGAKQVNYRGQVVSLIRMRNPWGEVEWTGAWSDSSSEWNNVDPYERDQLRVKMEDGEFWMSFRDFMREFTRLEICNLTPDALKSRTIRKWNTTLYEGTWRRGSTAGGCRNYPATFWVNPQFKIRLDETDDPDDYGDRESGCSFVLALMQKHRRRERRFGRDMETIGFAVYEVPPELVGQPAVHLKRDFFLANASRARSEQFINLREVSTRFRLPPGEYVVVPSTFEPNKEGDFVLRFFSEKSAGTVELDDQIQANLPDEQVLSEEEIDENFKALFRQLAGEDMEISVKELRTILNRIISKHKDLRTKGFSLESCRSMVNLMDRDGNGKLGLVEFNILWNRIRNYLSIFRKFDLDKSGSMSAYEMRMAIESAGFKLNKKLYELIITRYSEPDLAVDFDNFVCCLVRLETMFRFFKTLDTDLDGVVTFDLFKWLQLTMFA
Put plainly: Inhibition of human calpain 1 at 100 uM.

The nature of series [14]: Inhibition of chymotrypsin-like activity of human 20s proteasome beta5 subunit in human erythrocyte assessed as hydrolysis of Ac-WLA-AMC fluorogenic substrate.

Chain of Plasminogen (Homo sapiens) (P00747 97-580 limits assumed): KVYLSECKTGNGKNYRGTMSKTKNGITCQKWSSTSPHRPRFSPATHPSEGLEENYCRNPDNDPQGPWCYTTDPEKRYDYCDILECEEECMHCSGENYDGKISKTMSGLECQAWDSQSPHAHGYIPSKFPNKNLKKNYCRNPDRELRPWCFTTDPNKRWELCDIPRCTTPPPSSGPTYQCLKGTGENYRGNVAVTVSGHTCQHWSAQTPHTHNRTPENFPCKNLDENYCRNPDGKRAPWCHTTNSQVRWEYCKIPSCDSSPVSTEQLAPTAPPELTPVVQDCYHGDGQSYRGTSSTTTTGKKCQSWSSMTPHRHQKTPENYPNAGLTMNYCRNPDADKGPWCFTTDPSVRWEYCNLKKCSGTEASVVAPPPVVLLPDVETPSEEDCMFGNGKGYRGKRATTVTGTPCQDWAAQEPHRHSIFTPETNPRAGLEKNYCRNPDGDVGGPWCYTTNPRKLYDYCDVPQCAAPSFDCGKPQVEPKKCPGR
Chain of Plasminogen (Homo sapiens) (P00747 581-810 limits assumed): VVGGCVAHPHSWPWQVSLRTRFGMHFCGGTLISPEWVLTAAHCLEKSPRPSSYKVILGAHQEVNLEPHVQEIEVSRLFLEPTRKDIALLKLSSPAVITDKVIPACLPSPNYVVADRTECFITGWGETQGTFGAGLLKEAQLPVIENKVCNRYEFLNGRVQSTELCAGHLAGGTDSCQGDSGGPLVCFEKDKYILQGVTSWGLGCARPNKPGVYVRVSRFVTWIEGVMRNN
Chain of Procathepsin L (Homo sapiens) (P07711 114-333 limits assumed): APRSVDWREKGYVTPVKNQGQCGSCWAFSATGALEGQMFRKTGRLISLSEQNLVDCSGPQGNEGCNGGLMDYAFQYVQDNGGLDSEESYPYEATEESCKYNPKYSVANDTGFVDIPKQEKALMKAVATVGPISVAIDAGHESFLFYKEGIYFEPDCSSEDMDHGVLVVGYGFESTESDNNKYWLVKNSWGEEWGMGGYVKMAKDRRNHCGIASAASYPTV
Chain of Tissue-type plasminogen activator (Homo sapiens) (P00750 36-562 limits assumed): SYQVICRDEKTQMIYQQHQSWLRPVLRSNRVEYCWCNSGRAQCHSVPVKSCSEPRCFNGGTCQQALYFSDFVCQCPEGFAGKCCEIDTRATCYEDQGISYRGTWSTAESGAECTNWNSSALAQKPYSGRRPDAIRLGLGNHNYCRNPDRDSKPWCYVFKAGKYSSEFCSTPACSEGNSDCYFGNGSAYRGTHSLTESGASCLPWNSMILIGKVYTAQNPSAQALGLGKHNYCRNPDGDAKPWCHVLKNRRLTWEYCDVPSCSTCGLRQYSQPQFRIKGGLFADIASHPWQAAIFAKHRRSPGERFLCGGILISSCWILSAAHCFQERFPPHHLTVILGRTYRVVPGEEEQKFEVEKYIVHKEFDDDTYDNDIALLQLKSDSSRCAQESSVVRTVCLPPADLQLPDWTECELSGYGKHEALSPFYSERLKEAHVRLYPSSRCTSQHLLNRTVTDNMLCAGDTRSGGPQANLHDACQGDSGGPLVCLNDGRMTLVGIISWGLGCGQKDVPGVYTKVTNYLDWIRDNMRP

For orientation: IC50 means the midpoint of a concentration-inhibition curve. One may read the inhibition as the drop in the measured response relative to a control, in per cent. In the case of `Cc1ccsc1CNC(=O)[C@H](CCc1ccccc1)NC(=O)[C@@H](NC(=O)c1ccc(OCc2ccccc2)cc1)[C@@H](C)O`, the IC50 in series [1] was 28 nM; in [3], greater than 20 µM; in series [4], greater than 20 µM. Also, the inhibition with HEK293 came to 81%. In addition, the CC50 at 72 h in [2] was determined as 110 nM. The inhibition result (in series [5]; in series [6]; in [7]; in the series filed under Homo sapiens [8]; in the series listed under Homo sapiens [9]; in [10]) was “Active” each time. Moreover, the inhibition result (in series [11]; in [12]; on Trypsin (Homo sapiens); in series [13]) was “Active” throughout.

With `Cc1ccccc1CCC(=O)N[C@H](C(=O)N[C@@H](CCc1ccccc1)C(=O)NCc1ccccc1Cl)[C@@H](C)O`, the IC50 in series [1] is 330 nM; in series [3], greater than 20 µM; in series [4] it was greater than 20 µM. In the series on HEK293, this compound yielded an inhibition of 71%. In addition, the CC50 at 72 h in series [2] worked out at 2700 nM. Also, the inhibition result (in series [5]; in [6]; in series [7]; in the series filed under Homo sapiens [8]; in the series filed under Homo sapiens [9]; in series [10]) was “Active” throughout. The inhibition result (in [11]; in [12]; on Trypsin (Homo sapiens); in series [13]) was “Active” each time.

Regarding `C[C@@H](O)[C@H](NC(=O)c1ccc(OCc2ccccc2)cc1)C(=O)N[C@@H](CCc1ccccc1)C(=O)NCCc1cccs1`, the IC50 in series [14] was 3200 nM; in [1], greater than 50000 nM; in series [3] it was greater than 20 µM; in series [4] it was greater than 20 µM. Moreover, the CC50 at 72 h in series [2] is greater than 25000 nM. Further, the inhibition result (in series [5]; in series [6]; in series [7]; in the series filed under Homo sapiens [8]; in the series filed under Homo sapiens [9]; in series [10]) was “Active” in each case. In addition, the inhibition result (in series [11]; in [12]; on Trypsin (Homo sapiens); in series [13]) was “Active” throughout.

For the compound `COc1ccc(CNC(=O)[C@@H](NC(=O)[C@H](Cc2cc(OC)c(OC)c(OC)c2)NC(=O)Cc2cccc(Oc3ccccc3)c2)C(C)C)c(O)c1`, the IC50 in series [14] was 15 nM; in series [3], greater than 20 µM; in series [4] it was greater than 20 µM. Moreover, the inhibition entry (in series [5]; in series [6]; in series [7]; in the series listed under Homo sapiens [8]; in the series filed under Homo sapiens [9]; in [10]) was “Active” each time. Besides, the inhibition result (in [11]; in series [12]; at Trypsin (Homo sapiens); in [13]) was “Active” in each case.

On to `C[C@H](NC(=O)[C@@H](N)Cc1ccc(OCc2ccccc2)cc1)C(=O)N[C@@H](Cc1c[nH]c2ccccc12)C(=O)NCc1ccccc1` (H-Tyr(Bn)-Ala-Trp-NHBn), for which the IC50 in series [3] and in series [4] was greater than 20 µM each time. Also, the inhibition entry (in [5]; in series [6]; in [7]; in the series filed under Homo sapiens [8]; in the series listed under Homo sapiens [9]; in [10]) was “Active” throughout. In addition, the inhibition result (in [11]; in [12]; on Trypsin (Homo sapiens); in series [13]) was “Active” each time.
